As a reminder, the IC50 is the concentration that gives 50% inhibition. A low value points to higher potency. A word on the CC50: it is the concentration that lowers cell viability or growth by half. Low readings indicate greater toxicity to the cells, high ones lower toxicity to the cells.

Values after ≈ are worked out from the molar mass of the structure shown.

IC50, CC50 and MCC data for 21 molecules are collected here from ChEMBL document CHEMBL1139658, “Synthesis and screening of bicyclic carbohydrate-based compounds: a novel type of antivirals” (Bioorg Med Chem Lett, 2006).

In test [1] the test system is Cytomegalovirus. Put plainly: Antiviral activity against Cytomegalovirus Davies in human embryonic lung cells. The conditions noted are these: Human betaherpesvirus 5, Davies. The class given is functional, organism-based. In short, it runs like this: (§1)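 HEL cell monolayers infected at 20 PFU per well, adsorbed 2 h at 37 °C. Medium with serial compound dilutions then added. Giemsa stain on day 7 and plaques counted under the microscope. IC50 is the concentration giving 50% inhibition of virus-induced plaque formation. Minimum cytotoxic concentration scored on day 7 as the lowest concentration causing visible change to the confluent cells.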

For test [2], the system named is Cytomegalovirus. Kind of test: Antiviral activity against Cytomegalovirus AD-169 in human embryonic lung cells. Type of test: functional, organism-based. The conditions noted are these: Human betaherpesvirus 5, AD-169, lung. In short, it runs like this: as §1
For a further test, the system named is HEL. Kind of test: Cytotoxicity against human embryonic lung cells. The class given is functional. In short, it runs like this: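 Two HEL cell toxicity read-outs. Cell growth (CC50): growing HEL cells in 96-well plates were given serial compound concentrations for 3 days, then trypsinized and counted with a Coulter counter; CC50 is the concentration cutting cell growth by 50%. Morphology (MCC): on confluent monolayers during the antiviral assay, this is the lowest concentration with microscopically visible toxicity at day 7.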

In the case of `C=CCO[C@@H]1[C@@H](OCC=C)[C@H](Cc2ccccc2)O[C@@H]2CO[C@@H](c3ccccc3)O[C@@H]12`, the IC50 with Cytomegalovirus [1] was 1 µg/mL (≈ 2.37 µM). Moreover, half-maximal inhibition in the test on Cytomegalovirus [2] (IC50) was put at 1.2 µg/mL (≈ 2.84 µM). For the same molecule, in the test with HEL, the half-maximal cytotoxic concentration (CC50) is above 50 µg/mL and the MCC was 20 µg/mL.

The molecule `CO[C@@H]1[C@@H](OC)[C@H](c2ccccc2)O[C@@H]2CO[C@@H](C3CCCCC3)O[C@@H]12` yielded a half-inhibitory concentration (IC50) with Cytomegalovirus [1] of 3.5 µg/mL (≈ 9.66 µM). Moreover, in the test on Cytomegalovirus [2], the IC50 amounted to 3.2 µg/mL (≈ 8.83 µM). In the test with HEL, it took 28 µg/mL (≈ 77.2 µM) to reach half-maximal cytotoxicity (CC50) and the MCC was 20 µg/mL.

Turning to `C#CCO[C@@H]1[C@@H](OCC#C)[C@H](Cc2ccccc2)O[C@@H]2CO[C@@H](c3ccccc3)O[C@@H]12`, the IC50 with Cytomegalovirus [1] and with Cytomegalovirus [2] was 0.5 µg/mL (≈ 1.19 µM) throughout. For the same molecule, in the test on HEL, the MCC is 40 µg/mL.

`CO[C@H]1[C@@H]2O[C@H](c3ccccc3)OC[C@H]2O[C@@H](c2ccccc2)[C@H]1OC`: the half-maximal inhibitory concentration (IC50) in the test on Cytomegalovirus [1] and with Cytomegalovirus [2] was above 50 µg/mL throughout. The molecule also gave an MCC in the test on HEL of 400 µg/mL.

Take `CO[C@@H]1[C@@H](OC)[C@H](c2ccccc2)O[C@@H]2CO[C@@H](c3ccc(-c4ccccc4)cc3)O[C@@H]12`: 0.6 µg/mL (≈ 1.39 µM) corresponded to half-maximal inhibition in the test on Cytomegalovirus [1] (IC50). Also, the IC50 in the test on Cytomegalovirus [2] was found to be 0.8 µg/mL (≈ 1.85 µM). Moreover, in the test with HEL, the half-maximal cytotoxic concentration (CC50) was above 50 µg/mL and the MCC was at least 16 µg/mL.

`O=[N+]([O-])c1ccc([C@@H]2OC[C@H]3O[C@@H](c4ccccc4)[C@H](O)[C@@H](O)[C@@H]3O2)cc1`: the values for the half-maximal inhibitory concentration (IC50) with Cytomegalovirus [1] and with Cytomegalovirus [2] were 9.3 µg/mL (≈ 24.9 µM) and 10 µg/mL (≈ 26.8 µM), respectively. This molecule registered a CC50 with HEL above 50 µg/mL. Moreover, the MCC in the test with HEL was found to be 50 µg/mL.

For the molecule `CO[C@@H]1[C@@H](OC)[C@H](c2ccccc2)O[C@@H]2CO[C@@H](c3ccc(Cl)cc3)O[C@@H]12`, the concentration for half-maximal inhibition (IC50) in the test on Cytomegalovirus [1] stood at 4 µg/mL (≈ 10.2 µM). The same molecule yielded an IC50 in the test with Cytomegalovirus [2] of 5 µg/mL (≈ 12.8 µM). In the test on HEL, this molecule showed a cytotoxic concentration (CC50) above 50 µg/mL and an MCC of at least 100 µg/mL.

In the test with Cytomegalovirus [1], `CCCCCO[C@@H]1[C@@H](OCCCCC)[C@H](c2ccccc2)O[C@@H]2CO[C@@H](c3ccccc3)O[C@@H]12` returned an IC50 of 2.4 µg/mL (≈ 5.12 µM). Besides, the IC50 in the test with Cytomegalovirus [2] is above 3.2 µg/mL. In the test on HEL, this molecule displayed a CC50 of 182 µg/mL (≈ 388 µM) and an MCC of 16 µg/mL.

On to `CO[C@@H]1[C@@H](OC)[C@H](c2ccccc2)O[C@@H]2CO[C@@H](c3cccc(Cl)c3)O[C@@H]12`, for which the IC50 was 3.2 µg/mL (≈ 8.19 µM) with Cytomegalovirus [1] and 5 µg/mL (≈ 12.8 µM) in the test on Cytomegalovirus [2]. In the test with HEL, this molecule showed an MCC of at least 40 µg/mL.

`CO[C@@H]1[C@@H](OC)[C@H](Cc2ccccc2)O[C@@H]2CO[C@@H](c3ccccc3)O[C@@H]12`: in the test on Cytomegalovirus [1], it took 5 µg/mL (≈ 13.5 µM) to reach half-maximal inhibition (IC50). For the same molecule, the half-inhibitory concentration (IC50) with Cytomegalovirus [2] came to 20 µg/mL (≈ 54 µM). For the same molecule, in the test with HEL, the 50% cytotoxic concentration (CC50) is above 50 µg/mL and the MCC came out at 20 µg/mL.

In turn, `O[C@@H]1[C@@H](O)[C@H](c2ccccc2)O[C@@H]2CO[C@@H](c3ccc(Cl)cc3)O[C@@H]12` displayed an IC50 with Cytomegalovirus [1] of 10 µg/mL (≈ 27.6 µM). Further, the concentration for half-maximal inhibition (IC50) in the test with Cytomegalovirus [2] was found to be 14 µg/mL (≈ 38.6 µM). In addition, in the test with HEL, the 50% cytotoxic concentration (CC50) is above 50 µg/mL and the MCC was at least 100 µg/mL.

On to `CO[C@@H]1[C@@H](OC)[C@H](c2ccccc2)O[C@@H]2CO[C@@H](c3ccc4ccccc4c3)O[C@@H]12`, for which the IC50 is 0.8 µg/mL (≈ 1.97 µM) in the test with Cytomegalovirus [1] and 0.47 µg/mL (≈ 1.16 µM) in the test on Cytomegalovirus [2]. Besides, the CC50 in the test with HEL was above 50 µg/mL. The molecule also registered an MCC in the test on HEL of at least 16 µg/mL.

In the case of `C=CC[C@@H]1O[C@@H]2CO[C@@H](c3ccccc3)O[C@H]2[C@H](OC)[C@H]1OC`, the half-maximal inhibitory concentration (IC50) in the test with Cytomegalovirus [1] and in the test with Cytomegalovirus [2] was above 50 µg/mL in each case.

With `O[C@@H]1[C@@H](O)[C@H](c2ccccc2)O[C@@H]2CO[C@@H](c3ccc(C(F)(F)F)cc3)O[C@@H]12`, the half-maximal inhibitory concentration (IC50) with Cytomegalovirus [1] and in the test with Cytomegalovirus [2] was 1.6 µg/mL (≈ 4.04 µM) throughout. The molecule also returned a cytotoxic concentration (CC50) in the test on HEL of 35 µg/mL (≈ 88.3 µM). Further, in the test with HEL, the MCC is 400 µg/mL.

With `CCO[C@@H]1[C@@H](OCC)[C@H](Cc2ccccc2)O[C@@H]2CO[C@@H](c3ccccc3)O[C@@H]12`, 3 µg/mL (≈ 7.53 µM) corresponded to half-maximal inhibition in the test with Cytomegalovirus [1] (IC50). The molecule also showed a half-inhibitory concentration (IC50) in the test on Cytomegalovirus [2] of 2.6 µg/mL (≈ 6.52 µM). In the test on HEL, the 50% cytotoxic concentration (CC50) was above 50 µg/mL and the MCC was above 120 µg/mL.

Regarding `CO[C@H]1[C@H]2O[C@H](c3ccccc3)OC[C@H]2O[C@@H](c2ccccc2)[C@@H]1OC`, the IC50 with Cytomegalovirus [1] and in the test with Cytomegalovirus [2] was above 50 µg/mL each time. The MCC with HEL is above 400 µg/mL.

Consider `C#CCO[C@@H]1[C@@H](OCC#C)[C@H](c2ccccc2)O[C@@H]2CO[C@@H](c3ccccc3)O[C@@H]12`, for which the IC50 in the test on Cytomegalovirus [1] amounted to 3 µg/mL (≈ 7.42 µM); in the test with Cytomegalovirus [2] it was 5 µg/mL (≈ 12.4 µM). Moreover, the MCC in the test on HEL was 40 µg/mL.

Take `CO[C@@H]1[C@@H](OC)[C@H](c2ccccc2)O[C@@H]2CO[C@@H](c3ccccc3)O[C@@H]12`: the results for the half-inhibitory concentration (IC50) with Cytomegalovirus [1] and in the test on Cytomegalovirus [2] were 2.4 µg/mL (≈ 6.73 µM) and 2 µg/mL (≈ 5.61 µM), respectively.

Take `CC(C)CO[C@@H]1[C@@H](OCC(C)C)[C@@H](c2ccccc2)O[C@@H]2CO[C@@H](c3ccccc3)O[C@@H]12`: the IC50 with Cytomegalovirus [1] is 3.2 µg/mL (≈ 7.26 µM); with Cytomegalovirus [2] it was 2.6 µg/mL (≈ 5.9 µM). The molecule also showed an MCC with HEL of 40 µg/mL.

In the test with Cytomegalovirus [1], `CO[C@@H]1[C@@H](OC)[C@H](c2ccccc2)O[C@@H]2CO[C@@H](c3ccc(C(F)(F)F)cc3)O[C@@H]12` yielded a half-inhibitory concentration (IC50) of 3.1 µg/mL (≈ 7.3 µM). The IC50 with Cytomegalovirus [2] was determined as 1.5 µg/mL (≈ 3.53 µM). Moreover, in the test with HEL, the CC50 was above 50 µg/mL and the MCC was at least 16 µg/mL.

Regarding `O[C@@H]1[C@@H](O)[C@H](c2ccccc2)O[C@@H]2CO[C@@H](c3ccc4ccccc4c3)O[C@@H]12`, the IC50 in the test with Cytomegalovirus [1] turned out to be 1.8 µg/mL (≈ 4.76 µM). The molecule also showed an IC50 in the test on Cytomegalovirus [2] of 1.3 µg/mL (≈ 3.44 µM). In addition, in the test on HEL, it took 21 µg/mL (≈ 55.5 µM) to reach half-maximal cytotoxicity (CC50) and the MCC is at least 400 µg/mL.
